Data as given in article PMC3355519 (Journal of Medicinal Chemistry, 2012).
pKi: −log10 of the molar value.

Assays:
[1] = test system: HIV-1LAI; details: against HIV-1LAI; cited from earlier work
[2] = target: HIV-1 PRI47V (Human immunodeficiency virus type 1 group M subtype B, UniProt P04585, C555A/C583A/I535V/L521I/L551I/Q495K); experiment: HIV-1 protease inhibition, fluorogenic p2/NC substrate, I47V mutant; assay type: biochemical
How it was run: (§1)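 Recombinant HIV-1 protease (HXB2) carried stabilising substitutions Q7K, L33I, L63I, C67A and C95A, plus the point mutation introduced by site-directed mutagenesis. It was expressed in E. coli BL21(DE3) and purified from inclusion bodies. Enzyme (12-45 nM final) was preincubated 5 min at 37 °C with test compound or DMSO in 0.1 M MES pH 5.6, 0.4 M NaCl, 1 mM EDTA, 5% glycerol. Abz-Thr-Ile-Nle-p-nitro-Phe-Gln-Arg-NH2 started the reaction, read 5 min at ex 340/em 420 nm. Ki = (IC50 − [E]/2)/(1 + [S]/Km).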

[3] = target: HIV-1 PRV82A (Human immunodeficiency virus type 1 group M subtype B, UniProt P04585, C555A/C583A/L521I/L551I/Q495K/V570A); experiment: HIV-1 protease inhibition, fluorogenic p2/NC substrate, V82A mutant; assay type: biochemical; details: PRV82A vs PRWT
How it was run: as §1

[4] = test system: HIV-1 protease D30N/N88D double mutant; details: cited from earlier work

Row | Structure (SMILES) | selectivity index (CC50/EC50) [1] | pKi ([2]; Ki, PRI47V, pH 5.6, 37 °C) | change in the inhibition constant vs wild-type ([2]; PRI47V vs PRWT) | change in the inhibition constant vs wild-type [3] | increase of Ki value compared to wild-type [4]
1 | COc1ccc(S(=O)(=O)N(C[C@H]2CCC(=O)N2)C[C@@H](O)[C@H](Cc2ccccc2)NC(=O)O[C@@H]2C[C@@H]3CCO[C@@H]3C2)cc1 [Compound 1] | > 3,600 | 9.40 | less than 2 fold | less than 2 fold | –
2 | Cc1c(O)cccc1C(=O)N[C@@H](CSc1ccccc1)[C@H](O)CN1C[C@H]2CCCC[C@H]2C[C@H]1C(=O)NC(C)(C)C [NFV, nelfinavir] | – | – | – | – | 260 fold
